# Test results published in ChEMBL document CHEMBL2202989, “New adamantane phenylalkylamines with σ-receptor binding affinity and anticancer activity, associated with putative antagonism of neuropathic pain” (J Med Chem, 2012).
# Active and inactive are the calls of the source. The calls are words filed in the database; no cut-off is given here.
# What was measured:
# [1] = Displacement of [3H]1,3-di-otolylguanidine from sigma 2 receptor in rat cerebral cortex membranes; assay type: cell membranes, Membrane
# In short: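 Rat cerebral cortex membranes incubated with 5 nM [3H]DTG plus 300 nM (+)-pentazocine to mask σ1 sites, together with a range of test concentrations, 2 h at 22 °C in Tris-HCl, pH 7.4. Nonspecific binding defined with 10 μM haloperidol.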
# IGROV-1 [2] = test: Induction of apoptosis in human IGROV1 cells assessed as late apoptosis at 5 uM using annexin V/7-AAD by FACS analysis (reference value: 5 %); assay type: functional
# BXPC-3 [3] = test: Induction of apoptosis in human BxPC3 cells assessed as healthy cells at 0.5 uM using annexin V/7-AAD by FACS analysis (reference value: 79 %); assay type: functional
# Mus musculus [4] = test: Analgesic activity in CD1 mouse neuropathic pain model assessed as reduction in paw licking time at 50 mg/kg, po administered 1 hr prior to formalin challenge in presence of paclitaxel; assay type: functional, organism-based; design: dose 50 mg/kg
# In short: (§1)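 CD1 male mice (34−40 g), free access to food and water, were given paclitaxel 6 mg/kg ip once in saline on day 0. On day 14 the test compound was given orally 1 h before formalin was injected into the hind paw. Time spent licking and biting the injected paw and leg was recorded at 0−5 and 35−40 min after formalin.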
# DU-145 = test: Antitumor activity against human DU145 cells xenografted in SCID mouse assessed as tumor growth inhibition at 55 mg/kg, ip administered 5 consecutive days in a week for two cycles measured after 2 cycles relative to control; assay type: functional; conditions: DU-145, ip, route intraperitoneal, read-out: TGI
# In short: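 DU145 xenografts were grown in SCID mice from 10^6-cell inocula, with at least 30 animals in total. Treatment started ip at a mean tumor volume of about 100 mm3. The test agent was given in 5% Tween 80; paclitaxel was dissolved in Cremophor and diluted in saline. Caliper volumes were taken twice weekly and %ΔT/ΔC calculated; two-tailed t test.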
# BXPC-3 [5] = test: Induction of apoptosis in human BxPC3 cells assessed as late apoptosis at 50 uM using annexin V/7-AAD by FACS analysis (reference value: 9 %); assay type: functional
# In short: (§2)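 Cells plated 24 h before treatment, then exposed 24 h to 0.5, 5, 15 or 50 μM compound (final DMSO 0.5%); vehicle controls included. Cells scraped and stained with annexin V-FITC and 7-AAD for 15 min on ice in the dark. Flow cytometry with 488 nm excitation, 10,000 gated cells. Early apoptosis was annexin V+/7-AAD−, late was annexin V+/7-AAD+.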
# Mus musculus [6] = test: Analgesic activity in CD1 mouse neuropathic pain model assessed as reduction in paw licking time at 100 mg/kg, po administered 1 hr prior to formalin challenge in presence of paclitaxel; assay type: functional, organism-based; design: dose 100 mg/kg; in short: as §1
# PC-3 [7] = test: Antitumor activity against human PC3 cells xenografted in SCID mouse assessed as tumor growth inhibition at 55 mg/kg, ip administered 5 consecutive days in a week for two cycles measured after 2 cycles relative to control; assay type: functional; conditions: PC-3, ip, route intraperitoneal, read-out: TGI
# In short: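 PC3 xenografts were grown in SCID mice (10^6 cells per inoculum), 14 mice (28 tumors) per group, dosed ip from about 100 mm3. The test agent was given in 5% Tween 80; paclitaxel was given in Cremophor diluted in saline, with a vehicle of 1:1 ethanol/Cremophor diluted 1:3 in saline. Volume and %ΔT/ΔC were derived from caliper readings twice weekly. Occurrence of primary tumors and of axillary and bone metastases was scored (n = 7). Two-tailed t test.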
# HL-60(TB) = test: Growth inhibition of human HL-60(TB) cells after 48 hrs by SRB assay; assay type: functional; conditions: HL-60, 48 h
# In short: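 Cells kept in RPMI 1640 with 5% FCS at 37 °C, 5% CO2, and seeded 24 h before dosing. Compound given from DMSO at 10-fold dilutions, 100 to 0.01 μM, for 48 h. Cells fixed with TCA, stained with SRB, absorbance read at 540 nm. GI50 taken from a time-zero plate.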
# PC-3 [8] = test: Cell cycle arrest in human PC3 cells assessed as accumulation at sub G1 phase at 15 uM after 24 hrs using propidium iodide staining by FACS analysis (reference value: 4 %); assay type: functional
# PC-3 [9] = test: Induction of apoptosis in human PC3 cells assessed as total apoptotic death at 50 uM using annexin V/7-AAD by FACS analysis (reference value: 8 %); assay type: functional; in short: as §2
# PC-3 [10] = test: Induction of apoptosis in human PC3 cells assessed as late apoptosis at 15 uM using annexin V/7-AAD by FACS analysis (reference value: 3 %); assay type: functional; in short: as §2
# IGROV-1 [11] = test: Cell cycle arrest in human IGROV1 cells assessed as accumulation at G2 phase at 0.5 uM after 24 hrs using propidium iodide staining by FACS analysis (reference value: 19 %); assay type: functional
# In short: (§3)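 Cells were plated 24 h before treatment and exposed for 24 h at final 0.5, 5, 15 and 50 μM in 0.5% DMSO, against vehicle-treated controls. Cells were then trypsinised and fixed in cold ethanol for 3 h at 4 °C. They were stained in a mix of RNase (200 μg/mL) and PI (1 mg/mL) for 45 min at room temperature in the dark. Flow cytometry used 488 nm excitation and 10 000 gated cells. Phase percentages were assigned from DNA content.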
# PC-3 [12] = test: Cell cycle arrest in human PC3 cells assessed as accumulation at G2 phase at 50 uM after 24 hrs using propidium iodide staining by FACS analysis (reference value: 12 %); assay type: functional
# IGROV-1 [13] = test: Cell cycle arrest in human IGROV1 cells assessed as accumulation at S phase at 50 uM after 24 hrs using propidium iodide staining by FACS analysis (reference value: 29 %); assay type: functional
# PC-3 [14] = test: Cell cycle arrest in human PC3 cells assessed as accumulation at >G2/M phase at 0.5 uM after 24 hrs using propidium iodide staining by FACS analysis (reference value: 6 %); assay type: functional
# MIA PaCa-2 = test: Growth inhibition of human MIAPaCa2 cells after 48 hrs by SRB assay; assay type: functional; conditions: MIA PaCa-2, 48 h
# In short: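 Cells grown in RPMI 1640 with 5% heat-inactivated FCS, 2 mM L-glutamine and antibiotics, 37 °C, 5% CO2. Seeded at 3500–30000 cells/well and left 24 h before dosing. DMSO solutions added at 10-fold dilutions from 100 to 0.01 μM for 48 h. Cells TCA-fixed and SRB-stained, absorbance read at 540 nm; GI50 derived against the time-zero plate.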
# PC-3 [15] = test: Induction of apoptosis in human PC3 cells assessed as late apoptosis at 50 uM using annexin V/7-AAD by FACS analysis (reference value: 3 %); assay type: functional
# BXPC-3 [16] = test: Cell cycle arrest in human BxPC3 cells assessed as accumulation at S phase at 5 uM after 24 hrs using propidium iodide staining by FACS analysis (reference value: 33 %); assay type: functional; in short: as §3
# BXPC-3 [17] = test: Cell cycle arrest in human BxPC3 cells assessed as accumulation at G2 phase at 0.5 uM after 24 hrs using propidium iodide staining by FACS analysis (reference value: 12 %); assay type: functional; in short: as §3
# BXPC-3 [18] = test: Induction of apoptosis in human BxPC3 cells assessed as healthy cells at 50 uM using annexin V/7-AAD by FACS analysis (reference value: 79 %); assay type: functional
# [19] = read-out: LC50 (the source's name)
smiles,measurement,setting,value
CN1CCN(CCCc2ccc(C(c3ccccc3)C34CC5CC(CC(C5)C3)C4)cc2)CC1 (stereo not given),IC50,[1],0.085 µM
same,Activity,IGROV-1 [2],5%
same,Activity,BXPC-3 [3],82%
same,Activity,Mus musculus [4],Active
same,inhibition in vivo at 55 mg/kg,DU-145,71.4%
same,Activity,BXPC-3 [5],44%
same,Activity,Mus musculus [6],Active
same,inhibition in vivo at 55 mg/kg,PC-3 [7],48%
same,GI50,HL-60(TB),0.00402 µM
same,TGI,HL-60(TB),0.00788 µM
same,CC50,HL-60(TB); [19],0.1 µM
same,Activity,PC-3 [8],25%
same,Activity,PC-3 [9],23%
same,Activity,PC-3 [10],7%
same,Activity,IGROV-1 [11],23%
same,Activity,PC-3 [12],11%
same,Activity,IGROV-1 [13],28%
same,Activity,PC-3 [14],7%
same,GI50,MIA PaCa-2,9.39 µM
same,TGI,MIA PaCa-2,40.1 µM
same,CC50,MIA PaCa-2; [19],0.0726 µM
same,Activity,PC-3 [15],9%
same,Activity,BXPC-3 [16],23%
same,Activity,BXPC-3 [17],11%
same,Activity,BXPC-3 [18],12%
